The record followed here is ChEMBL document CHEMBL3877325, “Novel salicylanilides from 4,5-dihalogenated salicylic acids: Synthesis, antimicrobial activity and cytotoxicity” (Bioorg Med Chem, 2017).

Format in all cases: functional
Assay [1] has as its system Mycobacterium tuberculosis. The experiment in a line: Antimycobacterial activity against extensively drug resistant Mycobacterium tuberculosis Praha 131 after 14 days by micromethod. Particulars: Praha 131, 336 h. A digest of the protocol:
(§1)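 MIC micromethod in Šula's semisynthetic medium at 37 °C, read after 14 and 21 days. Compounds added as DMSO solutions at 500 down to 0.5 µM (twofold-type series: 500, 250, 125, 62.5, 32, 16, 8, 4, 2, 1, 0.5 µM). Isoniazid standard given in sterile water.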

Assay [2] relates to Mycobacterium tuberculosis. The experiment in a line: Antimycobacterial activity against multidrug resistant Mycobacterium tuberculosis 234/2005 after 14 days by micromethod. The note with it: 234/2005, 336 h. A digest of the protocol:
(§2)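 Multidrug-resistant M. tuberculosis strains, each inoculated at 10^-3 dilution; 234/2005 is resistant to INH, RIF, rifabutin, streptomycin, ethambutol and ofloxacin. MIC determined by micromethod in Šula's semisynthetic medium at 37 °C after 14 and 21 days. Compounds added from DMSO at 0.5–500 µM.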

Assay [3] deals with Mycobacterium tuberculosis. The experiment in a line: Antimycobacterial activity against multidrug resistant Mycobacterium tuberculosis 234/2005 after 21 days by micromethod. Particulars: 234/2005, 504 h. An outline of the steps:
as §2

Assay [4] concerns Mycobacterium tuberculosis. As to the kind of experiment: Antimycobacterial activity against multidrug resistant Mycobacterium tuberculosis 9449/2007 after 14 days by micromethod. The note with it: 9449/2007, 336 h. An outline of the steps:
as §2

The test system of assay [5] is Mycobacterium tuberculosis. As to the kind of experiment: Antimycobacterial activity against multidrug resistant Mycobacterium tuberculosis 9449/2007 after 21 days by micromethod. Particulars: 9449/2007, 504 h. An outline of the steps:
as §2

For assay [6], the system named is Mycobacterium tuberculosis. The experiment in a line: Antimycobacterial activity against multidrug resistant Mycobacterium tuberculosis 242/2015 after 14 days by micromethod. The note with it: 242/2015, 336 h. An outline of the steps:
as §2

In assay [7] the test system is Mycobacterium tuberculosis. As to the kind of experiment: Antimycobacterial activity against multidrug resistant Mycobacterium tuberculosis Praha 1 after 14 days by micromethod. Particulars: Praha 1, 336 h. An outline of the steps:
as §2

The test system of assay [8] is Mycobacterium tuberculosis. As to the kind of experiment: Antimycobacterial activity against multidrug resistant Mycobacterium tuberculosis 242/2015 after 21 days by micromethod. Particulars: 242/2015, 504 h. A digest of the protocol:
as §2

The subject of assay [9] is Mycobacterium tuberculosis. The experiment in a line: Antimycobacterial activity against multidrug resistant Mycobacterium tuberculosis Praha 1 after 21 days by micromethod. Particulars: Praha 1, 504 h. An outline of the steps:
as §2

Assay [10] deals with Mycobacterium tuberculosis. As to the kind of experiment: Antimycobacterial activity against multidrug resistant Mycobacterium tuberculosis Praha 4 after 14 days by micromethod. Particulars: Praha 4, 336 h. A digest of the protocol:
as §2

Assay [11] deals with Mycobacterium tuberculosis. As to the kind of experiment: Antimycobacterial activity against multidrug resistant Mycobacterium tuberculosis Praha 4 after 21 days by micromethod. Particulars: Praha 4, 504 h. A digest of the protocol:
as §2

The test system of assay [12] is Mycobacterium tuberculosis. As to the kind of experiment: Antimycobacterial activity against extensively drug resistant Mycobacterium tuberculosis Praha 131 after 21 days by micromethod. The note with it: Praha 131, 504 h. A digest of the protocol: as §1

Values after ≈ are worked out from the molar mass of the structure shown.

On to `O=C(Nc1ccc(C(F)(F)F)cc1)c1cc(Br)ccc1O`, for which the MIC – broadly, the smallest concentration in the dilution series that meets the test's criterion for growth inhibition – in assay [1] came to 2 µM (≈ 0.72 µg/mL); in [2], 2 µM (≈ 0.72 µg/mL); in assay [3], 4 µM (≈ 1.44 µg/mL); in assay [4], 2 µM (≈ 0.72 µg/mL); in assay [5], 1 µM (≈ 0.36 µg/mL); in assay [6] it was 1 µM (≈ 0.36 µg/mL). Moreover, the MIC in [7] was found to be 1 µM (≈ 0.36 µg/mL); in [8], 2 µM (≈ 0.72 µg/mL); in assay [9] it was 1 µM (≈ 0.36 µg/mL); in [10], 2 µM (≈ 0.72 µg/mL); in assay [11], 4 µM (≈ 1.44 µg/mL); in assay [12], 4 µM (≈ 1.44 µg/mL).
`O=C(Nc1ccc(C(F)(F)F)cc1)c1cc(Cl)c(Cl)cc1O`: the MIC in [1] amounted to 1 µM (≈ 0.35 µg/mL); in assay [2] it was 1 µM (≈ 0.35 µg/mL); in assay [3] it was 2 µM (≈ 0.7 µg/mL); in [4] it was 2 µM (≈ 0.7 µg/mL); in assay [5], 1 µM (≈ 0.35 µg/mL); in [6], 1 µM (≈ 0.35 µg/mL). The MIC is 1 µM (≈ 0.35 µg/mL) in [7]; 1 µM (≈ 0.35 µg/mL) in [8]; 1 µM (≈ 0.35 µg/mL) in assay [9]; 1 µM (≈ 0.35 µg/mL) in assay [10]; 2 µM (≈ 0.7 µg/mL) in assay [11]; 2 µM (≈ 0.7 µg/mL) in assay [12].
On to `NNC(=O)c1ccncc1` [ISONIAZID], for which the minimum inhibitory concentration (MIC) worked out at 16 µM (≈ 2.19 µg/mL) in [1]; 16 µM (≈ 2.19 µg/mL) in assay [2]; 32 µM (≈ 4.39 µg/mL) in [3]; 16 µM (≈ 2.19 µg/mL) in assay [4]; 16 µM (≈ 2.19 µg/mL) in assay [5]; 16 µM (≈ 2.19 µg/mL) in assay [6]. The MIC in [7], in assay [8], in assay [9], in [10], in assay [11] and in assay [12] was 16 µM (≈ 2.19 µg/mL) each time.
For `O=C(Nc1ccc(C(F)(F)F)cc1)c1ccc(Cl)cc1O`, the MIC was 2 µM (≈ 0.631 µg/mL) in [1]; 2 µM (≈ 0.631 µg/mL) in assay [2]; 2 µM (≈ 0.631 µg/mL) in [3]; 2 µM (≈ 0.631 µg/mL) in assay [4]; 1 µM (≈ 0.316 µg/mL) in assay [5]; 1 µM (≈ 0.316 µg/mL) in assay [6]. Also, the minimum inhibitory concentration (MIC) stood at 1 µM (≈ 0.316 µg/mL) in assay [7]; 1 µM (≈ 0.316 µg/mL) in [8]; 1 µM (≈ 0.316 µg/mL) in assay [9]; 1 µM (≈ 0.316 µg/mL) in [10]; 2 µM (≈ 0.631 µg/mL) in [11]; 2 µM (≈ 0.631 µg/mL) in assay [12].
With `O=C(Nc1ccc(C(F)(F)F)cc1)c1cc(Br)c(Cl)cc1O`, the MIC in assay [1], in assay [2], in assay [3], in [4], in assay [5] and in [6] was 2 µM (≈ 0.789 µg/mL) each time. Also, the MIC in [7], in assay [8], in assay [9], in assay [10], in [11] and in [12] was 2 µM (≈ 0.789 µg/mL) throughout.
As for `O=C(Nc1ccc(C(F)(F)F)cc1)c1cc(Br)c(Br)cc1O`, the minimal inhibitory concentration (MIC) amounted to 2 µM (≈ 0.878 µg/mL) in assay [1]; 2 µM (≈ 0.878 µg/mL) in [2]; 2 µM (≈ 0.878 µg/mL) in assay [3]; 2 µM (≈ 0.878 µg/mL) in assay [4]; 1 µM (≈ 0.439 µg/mL) in assay [5]; 1 µM (≈ 0.439 µg/mL) in [6]. In addition, the MIC is 1 µM (≈ 0.439 µg/mL) in assay [7]; 2 µM (≈ 0.878 µg/mL) in assay [8]; 1 µM (≈ 0.439 µg/mL) in assay [9]; 2 µM (≈ 0.878 µg/mL) in assay [10]; 2 µM (≈ 0.878 µg/mL) in [11]; 2 µM (≈ 0.878 µg/mL) in assay [12].
`O=C(Nc1ccc(C(F)(F)F)cc1)c1cc(Cl)ccc1O`: the minimal inhibitory concentration (MIC) in [1], in assay [2], in [3], in [4], in assay [5] and in assay [6] was 0.5 µM (≈ 0.158 µg/mL) throughout. Also, the MIC in assay [7], in assay [8], in [9], in assay [10], in assay [11] and in assay [12] was 0.5 µM (≈ 0.158 µg/mL) each time.
As for `O=C(Nc1ccc(C(F)(F)F)cc1)c1cc(Cl)c(Br)cc1O`, the MIC in [1], in assay [2], in assay [3], in assay [4], in assay [5] and in assay [6] was 2 µM (≈ 0.789 µg/mL) throughout. For the same molecule, the MIC in assay [7] stood at 2 µM (≈ 0.789 µg/mL); in assay [8], 2 µM (≈ 0.789 µg/mL); in assay [9], 2 µM (≈ 0.789 µg/mL); in [10], 2 µM (≈ 0.789 µg/mL); in assay [11], 4 µM (≈ 1.58 µg/mL); in [12], 2 µM (≈ 0.789 µg/mL).
`O=C(Nc1ccc(C(F)(F)F)cc1)c1ccc(Br)cc1O`: the MIC in [1] worked out at 1 µM (≈ 0.36 µg/mL); in assay [2], 1 µM (≈ 0.36 µg/mL); in [3], 2 µM (≈ 0.72 µg/mL); in assay [4] it was 1 µM (≈ 0.36 µg/mL); in assay [5], 1 µM (≈ 0.36 µg/mL); in assay [6] it was 1 µM (≈ 0.36 µg/mL). Besides, the minimum inhibitory concentration (MIC) was 1 µM (≈ 0.36 µg/mL) in assay [7]; 1 µM (≈ 0.36 µg/mL) in assay [8]; 1 µM (≈ 0.36 µg/mL) in assay [9]; 1 µM (≈ 0.36 µg/mL) in assay [10]; 2 µM (≈ 0.72 µg/mL) in assay [11]; 1 µM (≈ 0.36 µg/mL) in [12].
